Source: article PMC9804870 (Clinical Pharmacology in Drug Development, 2022)

Assays:
[1] = tested on: CYP3A; conditions: has been reported; ref not given; cited from earlier work
[2] = tested on: gastric pH; conditions: cited from earlier work
[3] = tested on: BTK; conditions: cited from earlier work
[4] = Study 1; type: in vivo; conditions: human, plasma, oral, 100 mg
Method in brief: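 Healthy subjects, four-sequence crossover: 100 mg tablet or capsule fasted (>10 h). Period 3: tablet 30 min after high-fat meal (800–1000 calories), or fasted 2 h after 20 mg PPI following PPI 20 mg BID days −3 to −1. Plasma sampled predose to 24 h. Parent and metabolite by LC-MS/MS (1–1000, 5–5000 ng/mL). t½ noncompartmental (linear up log down).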

[5] = high permeability, low solubility; reduced solubility at higher pH; cited from earlier work
[6] = dose range of 75–250 mg; dose‐proportional; cited from earlier work

## COCCCOc1ccnc(C[S+]([O-])c2nc3ccccc3[nH]2)c1C (stereo not shown) [Rabeprazole]
[1]
  CYP3A inhibition in vitro: weak inhibitor
[2]
  Time needed to achieve maximum suppression of gastric pH: 3 days

## CC#CC(=O)NCCCC(=O)c1nc(-c2ccc(C(=O)Nc3ccccn3)cc2)c2c(N)nccn12 [ACP‐5862]
[3]
  Potency with respect to BTK inhibition, less than acalabrutinib: 50%

## CC#CC(=O)N1CCC[C@H]1c1nc(-c2ccc(C(=O)Nc3ccccn3)cc2)c2c(N)nccn12 [Acalabrutinib]
[4]
  half-life: 2 to 3 h
[5]
  Biopharmaceutical Classification System class: class II
[6]
  Dose linearity of pharmacokinetics: linear pharmacokinetics

## COc1ccc2[nH]c([S+]([O-])Cc3ncc(C)c(OC)c3C)nc2c1 (stereo not shown) [omeprazole]
[2]
  Time needed to achieve maximum suppression of gastric pH: 5 days
